Data as given in ChEMBL document CHEMBL1122242, “Phenylenebis(oxy)bis[2,2-dimethylpentanoic acid]s: agents that elevate high-density lipoproteins” (1983).
Several values for one entry are separate records, joined by “and”; a condition that tells them apart may be missing. Equal values may be shown once.

Experiments:
Format in all cases: functional
[1] = system: Rattus norvegicus; test: Hypolipidemic effects (high-density lipoprotein (HDL) cholesterol) in male rats; Compound was screening orally at 50 mg/Kg
Summary of the method: (§1)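 Male rats, 10 per group, fed 7 days on chow with 10% fat (5.5% added peanut oil), 1.5% cholesterol and 0.1% cholic acid. Oral gavage on days 4-7 in 4% acacia, usually 50 mg/kg daily. Fasted overnight, killed day 8, atrial blood into EDTA. Plasma cholesterol, TG and HDL cholesterol (after MnCl2/heparin precipitation) by Autoanalyzer. % change vs controls, Student's t test.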

[2] = organism: Rattus norvegicus; test: Hypolipidemic effects(liver weight) in male rats; summary of the method: as §1
[3] = system: Rattus norvegicus; test: Hypolipidemic effects (low-density lipoprotein (LDL) cholesterol) in male rats;Compound was screening orally at 50 mg/Kg; summary of the method: as §1
[4] = organism: Rattus norvegicus; test: Hypolipidemic effects(plasma TG) in male rats; summary of the method: as §1
[5] = organism: Rattus norvegicus; test: Hypolipidemic effects(plasma cholesterol) in male rats; summary of the method: as §1
[6] = system: Rattus norvegicus; test: Hypolipidemic effects (Low-density lipoprotein (LDL) cholesterol) in male rats at 12.50 mg/kg; details: dose 12.5 mg/kg
Summary of the method: (§2)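 Head-to-head oral dosing at 12.5, 25 and 50 mg/kg daily […] in male rats kept on a high lipid diet, alongside gemfibrozil reference. Plasma lipid fractions and liver weight expressed as % change vs controls.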

[7] = system: Rattus norvegicus; test: Hypolipidemic effects as the ratio of (HDL/LDL) in male rats at dose 50 mg/kg.
Summary of the method: (§3)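 Male rats on a high lipid diet, dosed orally […] at 12.5, 25 or 50 mg/kg, with gemfibrozil reference. HDL/LDL (VLDL included) ratio from densitometry of polyacrylamide gel electrophoresis patterns of plasma. Expressed as % change vs controls.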

[8] = system: Rattus norvegicus; test: Hypolipidemic effects(plasma TG) in male rats at 12.50 mg/kg; details: dose 12.5 mg/kg; summary of the method: as §2
[9] = system: Rattus norvegicus; test: Hypolipidemic effects(plasma cholesterol) in male rats at 50 mg/kg; summary of the method: as §2
[10] = system: Rattus norvegicus; test: Hypolipidemic effects(plasma TG) in male rats at 50 mg/kg; summary of the method: as §2
[11] = system: Rattus norvegicus; test: Hypolipidemic effects(plasma cholesterol) in male rats at 12.50 mg/kg; details: dose 12.5 mg/kg; summary of the method: as §2
[12] = system: Rattus norvegicus; test: Hypolipidemic effects (high-density lipoprotein (HDL) cholesterol) in male rats at 50 mg/kg orally; details: route oral; summary of the method: as §2
[13] = system: Rattus norvegicus; test: Hypolipidemic effects as the ratio of (HDL/LDL) in male rats at dose 25 mg/kg.; summary of the method: as §3
[14] = system: Rattus norvegicus; test: Hypolipidemic effects (Low-density lipoprotein (LDL) cholesterol) in male rats at 25 mg/kg; summary of the method: as §2
[15] = system: Rattus norvegicus; test: Hypolipidemic effects (high-density lipoprotein (HDL) cholesterol) in male rats at 12.50 mg/kg; details: dose 12.5 mg/kg; summary of the method: as §2
[16] = system: Rattus norvegicus; test: Hypolipidemic effects(liver weight) in male rats at 50 mg/kg; summary of the method: as §2
[17] = system: Rattus norvegicus; test: Hypolipidemic effects(plasma cholesterol) in male rats at 25 mg/kg; summary of the method: as §2
[18] = system: Rattus norvegicus; test: Hypolipidemic effects(liver weight) in male rats at 25 mg/kg; summary of the method: as §2
[19] = system: Rattus norvegicus; test: Hypolipidemic effects(plasma TG) in male rats at 25 mg/kg; summary of the method: as §2
[20] = system: Rattus norvegicus; test: Hypolipidemic effects as the ratio of (HDL/LDL) in male rats at dose 12.5 mg/kg.; summary of the method: as §3
[21] = system: Rattus norvegicus; test: Hypolipidemic effects(liver weight) in male rats at 12.50 mg/kg; details: dose 12.5 mg/kg; summary of the method: as §2
[22] = system: Rattus norvegicus; test: Hypolipidemic effects (high-density lipoprotein (HDL) cholesterol) in male rats at 50 mg/kg; summary of the method: as §2
[23] = system: Rattus norvegicus; test: Hypolipidemic effects (high-density lipoprotein (HDL) cholesterol) in male rats at 25 mg/kg; summary of the method: as §2
[24] = system: Rattus norvegicus; test: Hypolipidemic effects (Low-density lipoprotein (LDL) cholesterol) in male rats at 50 mg/kg; summary of the method: as §2
[25] = system: Rattus norvegicus; test: Hypolipidemic effects (high-density lipoprotein (HDL) cholesterol) in male rats at 50 mg/kg; Compound was screening orally at 50 mg/Kg; summary of the method: as §1
[26] = system: Rattus norvegicus; test: Hypolipidemic effects (Low-density lipoprotein (LDL) cholesterol) in male rats at 50 mg/kg; Compound was screening orally at 50 mg/Kg; summary of the method: as §1
[27] = system: Rattus norvegicus; test: Hypolipidemic effects (high-density lipoprotein (HDL) cholesterol) in male rats at a dose of 50 mg/kg; Compound was screening orally at 50 mg/Kg; summary of the method: as §1
[28] = system: Rattus norvegicus; test: Hypolipidemic effects (high-density lipoprotein (HDL) cholesterol) in male rats at 12.5 mg/kg; summary of the method: as §2
[29] = system: Rattus norvegicus; test: Hypolipidemic effects(liver weight) in male rats at 12.5 mg/kg; summary of the method: as §2
[30] = system: Rattus norvegicus; test: Hypolipidemic effects(plasma cholesterol) in male rats at a dose of 50 mg/kg; summary of the method: as §1
[31] = system: Rattus norvegicus; test: Hypolipidemic effects(plasma TG) in male rats at a dose of 50 mg/kg; summary of the method: as §1
[32] = system: Rattus norvegicus; test: Hypolipidemic effects (Low-density lipoprotein (LDL) cholesterol) in male rats at a dose of 50 mg/kg; Compound was screening orally at 50 mg/Kg; summary of the method: as §1

Structure (SMILES)	Change [1]	Change [2]	Change [3]	Change [4]	Change [5]	Change [6]	Change [7]	Change [8]	Change [9]	Change [10]	Change [11]	Change [13]	Change [14]	Change [15]	Change [16]	Change [17]	Change [18]	Change [19]	Change [20]	Change [21]	other results
COC(=O)C(C)(C)CCCOc1cccc(OCCCC(C)(C)C(=O)OC)c1N	46%	8%	-42%	-41%	-37%	–	–	–	–	–	–	–	–	–	–	–	–	–	–	–	–
CC(C)(CCCCOc1ccc(OCCCCC(C)(C)C(=O)O)cc1)C(=O)O	–	–	–	–	–	-40%	1722%	-16%	0%	-20%	-33%	339%	-50%	81%	36%	-35%	14%	0%	180%	4%	Change [12]: 1477%; Change [22]: 1477%; Change [23]: 227%
CC(C)(CCCOc1ccc(OCCCC(C)(C)C(=O)O)c(-c2ccc(Cl)cc2)c1)C(=O)O	224%	17%	-78%	-29%	-47%	–	–	–	–	–	–	–	–	–	–	–	–	–	–	–	–
CC(C)(CCCOc1ccc(OCCCC(C)(C)C(=O)O)c(Cl)c1)C(=O)O	–	–	–	–	–	-74%	1445%	-28%	-53%	0%	-65%	493%	-77%	94%	38%	-60%	18%	-31%	242%	8%	Change [24]: -62%; Change [25]: 753%; Change [26]: -62%; Change [22]: 753%; Change [23]: 206%
CC(O)c1cc(OCCCC(C)(C)C(=O)O)ccc1OCCCC(C)(C)C(=O)O (centres undefined)	525%	12%	-70%	0%	-27%	–	–	–	–	–	–	–	–	–	–	–	–	–	–	–	–
CC(C)(CO)CCCCOc1ccc(OCCCCC(C)(C)CO)cc1	907%	30%	-54%	0%	0%	–	–	–	–	–	–	–	–	–	–	–	–	–	–	–	–
CC(C)(CCCOc1ccc(OCCCC(C)(C)C(=O)O)c(-c2ccccc2)c1)C(=O)O	–	–	–	–	–	-78%	2432%	32%	-27%	31%	-53%	1798%	-72%	518%	34%	-52%	22%	82%	945%	13%	Change [25]: 1410%; Change [26]: -85%; Change [23]: 741%
CC(C)(CCCOc1ccc(C(=O)c2ccccc2)c(OCCCC(C)(C)C(=O)O)c1)C(=O)O	169%	11%	-10%	57%	0%	–	–	–	–	–	–	–	–	–	–	–	–	–	–	–	–
Cc1ccc(C)c(OCCCC(C)(C)C(=O)O)c1 [GEMFIBROZIL]	–	–	–	–	–	-16%	–	45%	–	–	0%	–	–	134%	–	–	–	–	–	7%	Change ([7]; 50 mg/kg): 364% and 594% and 405%; Change ([9]; 50 mg/kg): -26% and -29%; Change [27]: 339%; Change ([10]; 50 mg/kg): 57% and 69%; Change [24]: -42%; Change ([13]; 25 mg/kg): 214% [middle of 5 runs]; Change [28]: 88% and 134% and 116% and 133%; Change ([14]; 25 mg/kg): -22% [middle of 4 runs]; Change [29]: 7% and 4%; Change ([16]; 50 mg/kg): 17% and 26% and 13%; Change [30]: 0%; Change [31]: 233%; Change ([18]; 25 mg/kg): 10% and 8% and 9% and 11%; Change ([19]; 25 mg/kg): 64% [middle of 5 runs]; Change ([20]; 12.5 mg/kg): 98% [middle of 5 runs]; Change [32]: -32%; Change ([22]; 50 mg/kg): 498% and 306%; Change ([23]; 25 mg/kg): 215% and 257% and 171% and 236% and 246%
